The values that follow come from ChEMBL document CHEMBL2169835, “Flavonoid dimers as novel, potent antileishmanial agents” (J Med Chem, 2012).

Data set [1] concerns Leishmania donovani. The experiment in a line: Antimicrobial activity against axenically grown Leishmania donovani amastigotes. Format: functional, organism-based.
In another data set the test system is L6. The data set can be described thus: Cytotoxicity against rat L6 cells. Format: cell-based.
Data set [2] is described as follows: Therapeutic index, ratio of IC50 for rat L6 cells to IC50 for Leishmania donovani. It is filed as cell-based. The settings on record: L6 cells (cytotoxicity) versus Leishmania donovani, read-out: Ratio IC50.
Data set [3] in a line: Therapeutic index, ratio of IC50 for mouse PEM cells to IC50 for wild-type Leishmania donovani AG83 promastigote. Particulars: read-out: Ratio IC50. Format: cell-based. In a few lines: (§1)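 Index is PEM cytotoxicity IC50 over promastigote IC50. For PEM, cells were seeded at 2 × 10^4 per well in supplemented DMEM, given graded doses for 72 h at 37 °C, 5% CO2, and read by MTS survival.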

Data set [4] is described as follows: Therapeutic index, ratio of IC50 for mouse Peritoneal macrophages to IC50 for pentamidine-resistant Leishmania donovani AG83PentR50 promastigote. The settings on record: read-out: Ratio IC50. In outline:
as §1

Data set [5] is described as follows: Cytotoxicity against mouse Peritoneal macrophages cells after 72 hrs by MTS assay. It is filed as cell-based. Particulars: Peritoneal macrophage cell. In outline:
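Primary mouse peritoneal elicited macrophages were seeded at 2 × 10^4 cells per well in DMEM with 10% heat-inactivated FBS. They were exposed to graded doses for 72 h at 37 °C in 5% CO2. Survival was read by MTS/PMS tetrazolium reduction (OD 490 nm) relative to untreated control. The IC50 was the concentration halving OD. Results are mean ± SEM of 1–4 independent experiments.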

In data set [6] the test system is Leishmania donovani. The data set can be described thus: Antimicrobial activity against wild-type Leishmania donovani AG83 promastigote assessed as inhibition of parasite growth after 72 hrs by MTS assay. It is filed as functional, organism-based. The settings on record: AG83, 72 h. In a few lines: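 Promastigotes were grown in Schneider's medium pH 6.9 with 10% heat-inactivated FBS at 27 °C, seeded at 1 × 10^5 per well, and exposed to serial concentrations for 72 h at 27 °C. Compounds were in DMSO (≤1% final) or water. MTS:PMS (20:1) was added for 4 h, then OD490 was read.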
Background: Tetrazolium assays rely on reduction of a dye to a coloured formazan, in cell work by metabolically active cells.

Data set [7] in a line: Therapeutic index, ratio of IC50 for mouse Peritoneal macrophages to IC50 for SSG-resistant Leishmania donovani 39 promastigote. The settings on record: read-out: Ratio IC50. In outline:
as §1

In data set [8] the test system is Leishmania donovani. The experiment in a line: Antimicrobial activity against SSG-resistant Leishmania donovani 39 amastigote infected in mouse peritoneal macrophages assessed as inhibition of parasite growth after 72 hrs by Giemsa staining method. The settings on record: Leishmania donovani, 39, 72 h. It is filed as functional, organism-based. In outline: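 Mouse peritoneal elicited macrophages were seeded on coverslips at 1 × 10^5 cells per well in DMEM with 10% heat-inactivated FBS and left to attach overnight. They were infected overnight with late-log Ld39 promastigotes (parasite:macrophage 20:1) at 37 °C, 5% CO2, then washed. Compounds were applied for 72 h at 37 °C. Giemsa-stained amastigotes per 100 macrophages gave IC50; N = 1−3.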

Data set [9] concerns Leishmania donovani. The data set can be described thus: Antimicrobial activity against SSG-resistant Leishmania donovani 39 promastigote assessed as inhibition of parasite growth after 72 hrs by MTS assay. It is filed as functional, organism-based. Particulars: Leishmania donovani, 39, 72 h. In a few lines:
(§2)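 Promastigotes were grown in Schneider's medium pH 6.9 with 10% heat-inactivated FBS at 27 °C, seeded at 1 × 10^5 per well, and exposed to serial concentrations for 72 h at 27 °C. Compounds were in DMSO (≤1% final) or water. MTS:PMS (20:1) was added for 4 h, then OD490 was read. Survival was % of untreated control; IC50 = concentration halving OD; N = 1−4.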

Data set [10] has as its system Leishmania donovani. The data set can be described thus: Antimicrobial activity against pentamidine-resistant Leishmania donovani AG83PentR50 promastigote assessed as inhibition of parasite growth after 72 hrs by MTS assay. Format: functional, organism-based. Particulars: AG83PentR50, 72 h. In outline: as §2
The nature of data set [11]: Therapeutic index, ratio of IC50 for mouse Peritoneal macrophages to IC50 for SSG-resistant Leishmania donovani 39 amastigote infected in mouse peritoneal macrophages. Particulars: read-out: Ratio IC50.
Data set [12] concerns Leishmania donovani. The experiment in a line: Antimicrobial activity against SSG-resistant Leishmania donovani 39 amastigote infected in mouse peritoneal macrophages assessed as inhibition of parasite growth at 5 uM after 3 days by Giemsa staining method. It is filed as functional, organism-based. In outline: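 Coverslip-grown peritoneal macrophages were infected 24 h at 37 °C with late-log Ld39 promastigotes (20:1), washed, then exposed to 5 μM compound for 3 days at 37 °C, with a DMSO solvent control. Giemsa staining was scored as percentage of macrophages infected and amastigotes per 100 macrophages.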

Data set [13] has as its system Leishmania donovani. The data set can be described thus: Ratio of isoginkgetin IC50 to compound IC50 for axenically grown Leishmania donovani amastigotes. Format: functional.
In the next data set the test system is RAW264.7. The data set can be described thus: Cytotoxicity against mouse RAW264.7 cells after 72 hrs by MTS assay. It is filed as cell-based. The settings on record: RAW264.7, 72 h. In a few lines:
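RAW 264.7 murine macrophage line was plated at 1 × 10^4 cells per well in supplemented DMEM. Cells received a graded compound series for 72 h at 37 °C, 5% CO2, with a maximum of 1% DMSO. Viability was measured by MTS with PMS coupling at OD 490 nm, as percent of untreated control. The IC50 was the concentration reducing OD by half, given as mean ± SEM, N = 1–4.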

Data set [14] relates to Leishmania donovani. The experiment in a line: Selectivity ratio of IC50 for compound-resistant Leishmania donovani AG83PentR50 promastigote to IC50 for wild-type Leishmania donovani AG83 promastigote. Format: functional.
Data set [15] concerns Leishmania donovani. The data set can be described thus: Selectivity ratio of IC50 for Leishmania donovani promastigote to IC50 for SSG-resistant Leishmania donovani 39 amastigote infected in mouse peritoneal macrophages. It is filed as functional.

Active and inactive are the calls of the source. The calls are words filed in the database; no cut-off is given here.

As a reminder, the IC50 is the point on the concentration scale where inhibition reaches its midpoint. In the case of `COc1ccc(-c2cc(=O)c3c(O)cc(O)c(-c4cc(-c5cc(=O)c6c(O)cc(O)cc6o5)ccc4OC)c3o2)cc1` [ISOGINKGETIN], the half-inhibitory concentration (IC50) in the data set on Leishmania donovani [1] was found to be 1.9 µM; with L6 it was 11 µM. Also, the selectivity ratio in data set [2] amounted to 5.8.
With `COc1cc(O)c2c(=O)cc(-c3ccc(OC)c(-c4c(O)cc(O)c5c(=O)cc(-c6ccc(O)cc6)oc45)c3)oc2c1` [GINKGETIN], the IC50 in the data set with Leishmania donovani [1] was 2.8 µM.
Compound `COc1ccc(-c2cc(=O)c3c(O)cc(O)cc3o2)cc1-c1c(O)cc(O)c2c(=O)cc(-c3ccc(O)cc3)oc12` [BILOBETIN] yielded an IC50 with Leishmania donovani [1] of 2.7 µM.
In the case of `O=c1cc(-c2ccc(OCCOCCN(CCOCCOc3ccc(-c4cc(=O)c5ccccc5o4)cc3)Cc3ccncc3)cc2)oc2ccccc12`, the selectivity ratio was over 440 in data set [3], over 677 in [4], over 419 in data set [7] and over 140 in [11]. Moreover, the half-maximal inhibitory concentration (IC50) in data set [5] was over 88 µM; in the data set on Leishmania donovani [6], 0.2 µM; in the data set on Leishmania donovani [8] it was 0.63 µM; in the data set with Leishmania donovani [9] it was 0.21 µM; in the data set on Leishmania donovani [10], 0.13 µM; in the data set on RAW264.7 it was over 100 µM. Besides, in the data set on Leishmania donovani [12], the inhibition entry is “Active”. For the same compound, in the data set with Leishmania donovani [13], the “Ratio IC50” value stood at 3.
For `COc1ccc(-c2cc(=O)c3c(O)cc(O)c(-c4cc(-c5cc(=O)c6c(O)cc(OC)cc6o5)ccc4OC)c3o2)cc1` [SCIADOPITISIN], 8.2 µM corresponded to half-maximal inhibition with Leishmania donovani [1] (IC50).
On to `N=C(N)c1ccc(OCCCCCOc2ccc(C(=N)N)cc2)cc1` [PENTAMIDINE], for which, in the data set on Leishmania donovani [14], the “Ratio IC50” value was determined as 3.9. For the same compound, the selectivity ratio in data set [3] is 2.2; in [4] it was 0.6; in data set [7] it was 5.7; in [11] it was under 1. For the same compound, the IC50 in data set [5] is 30.4 µM; in the data set on Leishmania donovani [6] it was 13.9 µM; in the data set with Leishmania donovani [8] it was over 30 µM; with Leishmania donovani [9], 5.3 µM; with Leishmania donovani [10], 54.8 µM; in the data set with RAW264.7 it was 30 µM.
With `O=c1c(O)c(-c2ccc(O)c(O)c2)oc2cc(O)cc(O)c12` [QUERCETIN], the selectivity ratio in data set [3] was over 1; in data set [4], over 1.4; in data set [7], over 1; in [11], over 16.7. For the same compound, the half-inhibitory concentration (IC50) is over 100 µM in [5]; 103 µM in the data set on Leishmania donovani [6]; 6 µM in the data set with Leishmania donovani [8]; over 100 µM in the data set with Leishmania donovani [9]; 69.6 µM in the data set with Leishmania donovani [10]; 95.6 µM with RAW264.7. Further, the “Ratio IC50” value in the data set with Leishmania donovani [15] is 17.
On to `O=c1cc(-c2ccc(O)c(O)c2)oc2cc(O)cc(O)c12` [LUTEOLIN], for which the selectivity ratio in data set [3] was found to be 0.7; in data set [4], 0.9; in data set [7], 0.9; in [11] it was 10.1. Further, the IC50 was 77.7 µM in data set [5]; 114 µM with Leishmania donovani [6]; 7.7 µM in the data set on Leishmania donovani [8]; 89 µM in the data set with Leishmania donovani [9]; 90.9 µM in the data set with Leishmania donovani [10]; 43.2 µM with RAW264.7. The “Ratio IC50” value in the data set with Leishmania donovani [15] came to 12.
For the compound `O=c1cc(-c2ccc(Oc3c(O)cc(O)c4c(=O)cc(-c5ccc(O)cc5)oc34)cc2)oc2cc(O)cc(O)c12` [LANAROFLAVONE], in the data set on Leishmania donovani [1], it took 7.2 µM to reach half-maximal inhibition (IC50).
As to `C[C@@H]1[C@H](O)[C@@H](C)/C=C/C=C/C=C/C=C/C=C/C=C/C=C/[C@H](O[C@@H]2O[C@H](C)[C@@H](O)[C@H](N)[C@@H]2O)C[C@@H]2O[C@](O)(C[C@@H](O)C[C@@H](O)[C@H](O)CC[C@@H](O)C[C@@H](O)CC(=O)O[C@H]1C)C[C@H](O)[C@H]2C(=O)O` [AMPHOTERICIN B], the selectivity ratio is 82.2 in data set [3], 145 in data set [4], 77.9 in data set [7] and 119 in data set [11]. For the same compound, the half-inhibitory concentration (IC50) worked out at 7.4 µM in [5]; 0.09 µM in the data set on Leishmania donovani [6]; 0.062 µM in the data set with Leishmania donovani [8]; 0.095 µM in the data set with Leishmania donovani [9]; 0.051 µM with Leishmania donovani [10]; 12 µM in the data set on RAW264.7.
For sodium stibogluconate, in the data set on Leishmania donovani [15], the Ratio IC50 came out at 11.
